Published values gathered from unrelated publications.
Each line is one published result; the experiments were not run side by side.
Effect on: cell growth or viability

Structure (SMILES)	cell line	method	time	IC50
O=C(Nc1ccc(F)cc1)Nc1nc2cc(-c3ccc4ncn(CC(=O)N5CCOCC5)c(=O)c4c3)ccc2s1	NCI-H1975	MTT	72 h	> 20000 nM
CCCCCC(=O)Nc1ccc(-c2ccc3ncn(CCC)c(=O)c3c2)cn1	NCI-H1975	CCK-8	72 h	74 nM
Cc1ncsc1-c1ccc([C@H](C)NC(=O)[C@@H]2C[C@@H](O)CN2C(=O)[C@@H](NC(=O)CN2CCN(c3cc(-c4ccccc4O)nnc3N)CC2)C(C)(C)C)cc1	HCC515	ATP luminescence	7 days	182 nM
O=C(Nc1ccc(C(F)(F)F)cc1)Nc1nc2cc(-c3ccc4ncn(CCN5CCOCC5)c(=O)c4c3)ccc2s1	NCI-H1975	MTT	72 h	1770 nM
CCCn1cnc2ccc(-c3ccc(N4CCC(C)CC4=O)nc3)cc2c1=O (centres unmarked)	NCI-H1975	CCK-8	72 h	> 10000 nM
Nc1ccn([C@@H]2O[C@H](CO)[C@@H](O)C2(F)F)c(=O)n1	HEK293	MTT	48 h	17.4 µg/mL
O=C(NCCc1ccccc1)Nc1nc2cc(-c3ccc4ncn(CCN5CCOCC5)c(=O)c4c3)ccc2s1	NCI-H1975	MTT	72 h	3200 nM
CN(C)C(=O)c1cc2cnc(Nc3ccc(-c4ccc5c(=O)cc(N6CCOCC6)oc5c4)cc3)nc2n1C1CCCC1	HEK293	ATP luminescence	72 h	550 nM
COc1ccc(NC(=O)Nc2nc3cc(-c4ccc5ncn(CCN6CCOCC6)c(=O)c5c4)ccc3s2)cc1	NCI-H1975	MTT	72 h	> 20000 nM
Cc1cccc(NC(=O)Nc2ccc(-c3ccc4ncn(Cc5ccccc5)c(=O)c4c3)cn2)c1	NCI-H1975	CCK-8	72 h	> 10000 nM
CN1CCC(NC2CCc3[nH]c4c(C(N)=O)ccc(-c5ccccc5Cl)c4c3C2)CC1 (centres unmarked)	Pfeiffer	–	96 h	25.7 nM
CCCCC(=O)Nc1ccc(-c2ccc3ncn(CC4CC4)c(=O)c3c2)cn1	NCI-H1975	CCK-8	72 h	79 nM
CCOc1ccc(Nc2c3c(nc4ccccc24)CCC3)cc1	HEK293	resazurin	72 h	18100 nM
O=C(Nc1cccc(F)c1)Nc1nc2cc(-c3ccc4ncn(Cc5ccccc5)c(=O)c4c3)ccc2s1	NCI-H1975	MTT	72 h	> 20000 nM
CCCCC(=O)Nc1ccc(-c2ccc3ncn(CCC)c(=O)c3c2)c(C)n1	NCI-H1975	CCK-8	72 h	5440 nM
O=C(Nc1ccc(Cl)cc1)Nc1nc2cc(-c3ccc4ncn(CCN5CCOCC5)c(=O)c4c3)ccc2s1	NCI-H1975	MTT	72 h	> 20000 nM
Cc1cnc(Nc2ccc(OCCN3CCCC3)cc2)nc1Nc1cccc(S(=O)(=O)NC(C)(C)C)c1	SET-2	CCK-8	–	1010 nM
CCCCC(=O)Nc1ccc(-c2ccc3ncn(CCC)c(=O)c3c2)cc1	NCI-H1975	CCK-8	72 h	9810 nM
COc1cc(C2C3=C(COC3=O)N(CCO)c3cc4c(cc32)CCC4)cc(OC)c1OC (centres unmarked)	HEK293	ATP luminescence	48 h	1550 nM
Cc1ncsc1-c1ccc(CNC(=O)[C@@H]2C[C@@H](O)CN2C(=O)[C@@H](NC(=O)C2(F)CC2)C(C)(C)C)c(OCCOc2ccc(CN3CCN(c4cc(-c5ccccc5O)nnc4N)CC3)cc2)c1	HCC515	ATP luminescence	7 days	261 nM
